Screens deposited in PubChem by NMMLSC.
GSH fluor: GSH bead compound fluorescence profile. fluorescence (KMESF) at 10 µM. GSH beads flow cytometry, compound fluorescence 488/530 nm; active compounds read high. hit rate 0.25% among 190,000. AID 1776; in the data active means fluorescence above about 89;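 further: glutathione beads carrying GST-tagged Bcl family fusion proteins plus one bare bead set; values are compound well signal with DMSO vehicle wells as background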
Avidin bead fluor: avidin bead compound fluorescence profile | Avidin beads, compound fluorescence 488/530 nm, flow cytometry; active compounds read high | fluorescence (KMESF) at 10 µM | hit rate 0.38% among 220,000; in the data active means fluorescence above about 47
Pemphigus Ab inh: inhibitors of pemphigus antibody binding to human desmoglein-3; P32926; DSG3-coupled beads, scFv-anti-DSG3-GFP binding, flow cytometry; active compounds read low; binding (percent of control), % at 10 µM; hit rate 0.48% among 310,000; AID 588358;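 active means binding more than 3 SD below its plate's average and above zero; inconclusive means below that plate limit but binding exactly zero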;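 further: hits lower antibody fragment binding to DSG3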
Target sequence (P32926 whole entry, looked up, the tested form may be a part): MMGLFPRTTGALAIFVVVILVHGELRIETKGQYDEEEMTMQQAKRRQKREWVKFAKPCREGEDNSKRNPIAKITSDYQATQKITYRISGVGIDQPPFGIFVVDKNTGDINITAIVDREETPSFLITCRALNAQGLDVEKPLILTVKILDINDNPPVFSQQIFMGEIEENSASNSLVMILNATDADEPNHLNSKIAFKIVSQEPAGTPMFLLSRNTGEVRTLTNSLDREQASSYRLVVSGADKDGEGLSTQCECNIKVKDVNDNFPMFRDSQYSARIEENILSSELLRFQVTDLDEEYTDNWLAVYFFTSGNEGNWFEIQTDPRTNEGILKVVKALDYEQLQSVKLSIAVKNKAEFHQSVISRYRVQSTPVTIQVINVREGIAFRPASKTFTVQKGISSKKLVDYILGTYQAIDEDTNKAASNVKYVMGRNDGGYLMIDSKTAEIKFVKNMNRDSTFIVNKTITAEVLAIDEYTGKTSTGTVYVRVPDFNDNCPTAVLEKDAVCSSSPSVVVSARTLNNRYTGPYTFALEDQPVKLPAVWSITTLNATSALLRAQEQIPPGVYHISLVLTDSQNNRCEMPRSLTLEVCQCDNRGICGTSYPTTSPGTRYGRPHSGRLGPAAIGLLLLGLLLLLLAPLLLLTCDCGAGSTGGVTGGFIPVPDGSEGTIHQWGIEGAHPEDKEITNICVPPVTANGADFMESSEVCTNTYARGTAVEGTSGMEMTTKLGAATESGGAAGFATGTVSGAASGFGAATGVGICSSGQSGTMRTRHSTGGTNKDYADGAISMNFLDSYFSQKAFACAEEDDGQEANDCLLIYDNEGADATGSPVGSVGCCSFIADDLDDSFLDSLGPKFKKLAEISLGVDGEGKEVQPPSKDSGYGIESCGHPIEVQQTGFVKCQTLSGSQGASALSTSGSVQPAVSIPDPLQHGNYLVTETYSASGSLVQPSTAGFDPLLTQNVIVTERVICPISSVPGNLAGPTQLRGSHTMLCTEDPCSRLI
Arrestin-AP2 inh: human beta-arrestin and AP2 interaction inhibition; FITC-arrestin peptide / GST-AP2 beads, flow cytometry; AP2 beta2 appendage carries R879A mutation; inhibition, % at 10 µM; hit rate 0.31% among 340,000; AID 504490;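 active means inhibition above a set limit, near 3 SD of compounds lacking own fluorescence, cut at about 54% in these data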;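 further: plate controls were DMSO wells for no effect and 5 µM unlabelled arrestin peptide for full effect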
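Test system: GST-tagged AP2 beta2-adaptin appendage (R879A) on 4 µm glutathione beads; also added: fluorescein-tagged arrestin peptide at 50 nM final; timing: 12 min plus 1 h, RT; signal: flow cytometry, FL1 (488/535 nm); read-out: percent drop in bead-associated FITC signal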
* = called active by the depositor; ? = inconclusive; · = no result given. Rows were chosen to be rich in hits. Some 1.1% of all compounds tested hit in one or more screens of this group.

SMILES	GSH fluor	Avidin bead fluor	Pemphigus Ab inh	Arrestin-AP2 inh
COc1ccc(CCNC(=O)/C=C/c2cc(OC)c(OC)c(OC)c2)cc1OC	15	73*	102	2
CC(=O)Nc1nnc(CCS(=O)(=O)c2ccc(C)c(C)c2)s1	14	12	6.1*	4
CCOC(=O)c1sc2nc(CC(C)C)c3c(c2c1N)CCC3	13	9	-12*	5
O=C(O)/C(=C\c1cccs1)c1ccc(F)cc1	70	9	102	-8
O=C(CN1CC(=O)Oc2ccccc21)OCC(=O)c1cccc(Br)c1	12	10	97	58*
O=C(CCN1C(=O)c2ccccc2S1(=O)=O)Nc1ccc(C(=O)O)cc1	·	·	106	-6
CCN1CCN(C(=S)NC(=O)c2cc(OC)c(OC)c(OC)c2)CC1	·	·	·	-18
CCc1cccc(NC(=O)Cn2ncn3c(cc4ccccc43)c2=O)c1	17	10	98	2
COc1cccc(C(=O)NCc2ccc3c(c2)cc(C)n3C)c1	12	10	82*	-5
COc1cccc(CC2(CO)CCN(Cc3ccc(NC(C)=O)cc3)CC2)c1	8	10	99	-4
CCOc1ccc(CC(=O)NNC(=O)NC2CCCCC2)cc1	20	9	103	·
CC(NC(=O)Cc1ccc(-c2ccccc2)cc1)c1ccccc1 (stereo not given)	24	358*	85	-39
O=C(N/N=C/c1ccc(-c2ccc(S(=O)(=O)Nc3ncccn3)cc2)o1)c1cc2ccccc2cc1O	28	50*	90	3
Cc1ccc(C(O)P(=O)(OC2CCCCC2)OC2CCCCC2)cc1 (stereo not given)	38	56*	95	-4
O=C(Nc1nnc(-c2ccncc2)o1)C1CCCCC1	12	13	103	19
Cc1cc(C(=O)Nn2c(C)nc3ccccc3c2=O)ccc1[N+](=O)[O-]	12	12	101	-13
O=C(NCc1cccs1)Nc1cccc(Cl)c1	·	·	9.4*	4
CN(c1ccc(C(=O)Nc2cccc(O)c2)cc1)S(=O)(=O)c1ccccc1	·	·	104	-9
Nc1c(C(=O)c2ccccc2)oc2ccc([N+](=O)[O-])cc12	·	8	60*	20
O=C(Cn1cc([N+](=O)[O-])cn1)Nc1nccs1	11	11	98	8
CSc1ccc(C=NNc2ccc(S(=O)(=O)Nc3ccccc3C(=O)O)cc2[N+](=O)[O-])cc1	·	·	72*	-13
CCCOc1ccc(CNC(=O)c2ccc3nc(N4CCOCC4)sc3c2)cc1	·	·	104	2
Cc1ccc(NC(=O)/C(C#N)=N/Nc2ccc(C(=O)O)cc2)c(C)c1	·	8	99	8
Nc1ccc(N)c(C(=O)O)c1	·	·	51*	33
Cc1cc(NC(=O)CSCC(=O)N(C)Cc2cccc(Cl)c2)no1	·	·	107	32
SMILES	GSH fluor	Avidin bead fluor	Pemphigus Ab inh	Arrestin-AP2 inh
COc1cc(C(=O)Nc2cccc(-c3nc4ncccc4o3)c2C)cc(OC)c1OC	9	16	103	25
C[C@@H]1CN([C@@H](C)CO)C(=O)CCCn2nncc2CO[C@H]1CN(C)C	·	·	111	·
COc1ccc(S(=O)(=O)N2CCOCC2)cc1NC(=O)CN1CCCc2ccccc21	·	·	·	-13
CCCN(Cc1cc2cc(OC)ccc2[nH]c1=O)C(=O)c1ccco1	·	49*	100	-1
O=c1c(-c2ccnn2-c2ccccc2F)cnc2n1CCS2	249*	7	103	5
COc1ccc(N2C(=O)C(CC(=O)Nc3ccc(F)cc3)N(CCc3ccc(OC)c(OC)c3)C2=O)cc1 (stereo not given)	11	20	85	8
Cc1ccc(CSc2nnc(-c3ccncc3)n2N)cc1	·	4	110	28
CCOc1ccc(-c2cccc(NS(=O)(=O)c3cc([N+](=O)[O-])ccc3Cl)c2)nn1	·	·	98	20
CCOC(=O)C1=C(COC(=O)CCS(=O)(=O)c2ccc(C)cc2)NC(=O)NC1C (stereo not given)	·	·	95	13
O=C(Nc1ccc(-c2cn3c(n2)SCC3)cc1)c1ccc2c(c1)OCO2	9	27	83*	4
C#Cc1ccc([C@H]2C=C(C(=O)OCC=C)O[C@@H](OCCCCO)C2)cc1	·	·	100	-21
Cc1c(C(=O)Nc2ccccn2)oc2c(Cl)cccc12	·	·	103	26
COC(=O)CCNS(=O)(=O)c1ccc2ccccc2c1	6	66*	124	-4
NC(=O)CC(NC(=O)Cc1ccc(Br)cc1)c1ccc(NC2CCCC2)c([N+](=O)[O-])c1 (stereo not given)	·	10	1.8*	26
Cc1nnc(-c2cnn(C)c2N)n1Cc1ccccc1F	270*	6	104	5
COc1cc(/C=C2\C(=O)N(c3ccc(NC(C)=O)cc3)N=C2c2ccccc2)ccc1O	15	131*	97	11
COC(=O)N/N=C/c1cn(Cc2c(Cl)cccc2Cl)c2ccccc12	6	15	81*	8
Cc1ccc(C(=O)NC2c3ccccc3-c3ccccc32)cc1	19	60*	91	-7
COc1cccc(N2CCN(C(=O)c3ccc(-c4ccccc4)cc3)CC2)c1	·	·	113	-30
COc1cc(C(=O)COC(=O)CNC(=O)C2CCCCC2)cc(OC)c1OC	15	53*	99	20
COc1cc2c(cc1NC(=O)COCC(=O)O)oc1ccccc12	·	·	102	27
Cc1ccccc1NC(=O)Cn1nc(-c2ccccc2)nc1-c1ccccc1	22	21	-17*	4
Cc1oc(C)c2c(=O)ccc3c(c12)OC(N)=C(C#N)C3c1ccccc1Cl (stereo not given)	138*	23	120	37
COCc1ccc(C(=O)Nc2cccc(S(=O)(=O)N(C)c3ccccc3)c2)cc1	·	·	28*	-25
Nc1ccc2oc(-c3ccccc3Cl)cc(=O)c2c1O	18	89*	96	7
SMILES	GSH fluor	Avidin bead fluor	Pemphigus Ab inh	Arrestin-AP2 inh
CCOC(=O)c1c(S(=O)(=O)NCC(=O)N2CCN(c3ccccc3)CC2)c(C)n(C)c1C	·	·	·	14
CCCCN1C(=O)C(=O)N(CC(=O)Nc2ccc(OC(F)(F)F)cc2)C1=O	·	·	124	-14
CCc1nc2nc(C)c(NS(=O)(=O)c3ccc(Cl)cc3)c(=O)n2[nH]1	·	·	101	49
CC(C)CC1(C2CCCC2)NC(=O)NC1=O (stereo not given)	·	·	107	0
O=C(Nc1ccccc1)OCCOc1ccccc1Br	·	·	69*	2
c1ccc(CSc2ccc(-c3ccc4c(c3)OCO4)nn2)cc1	15	7	1.2*	8
O=C(Nc1ccc(S(=O)(=O)N2CCCCC2)cc1)c1ccc(=O)[nH]c1	·	·	112	23
Cc1cc(C(=O)OCC(=O)NC2CCCCC2)c(C)o1	23	26	·	6
Cc1cc(C)c(NC(=S)NC(=O)c2ccc(-c3ccccc3)cc2)c(C)c1	16	5	41*	7
c1ccc2sc(SN3CCOCC3)nc2c1	22	16	80*	5
O=C(CN1CCN(Cc2ccccc2F)C1=O)NCCc1ccc(Cl)cc1	27	60*	101	5
O=C(NCc1ccccc1F)c1ccc(S(=O)(=O)NCc2ccco2)cc1	·	·	?	-19
